In experiment [1] the target is Aldo-keto reductase family 1 member B1 (Rattus norvegicus, UniProt P07943). The experiment is described as follows: Inhibition of Wistar rat lenses ALR2 by spectrophotometry. Format: tissue-based, Lens of camera-type eye. The essentials:
(§1)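 ALR2 enzyme extract in 0.1 M sodium phosphate pH 6.2 with NADPH (0.25 mL of 0.10 mM) and compound diluted from DMSO, preincubated 10 min at 32 °C. Started with D,L-glyceraldehyde (0.25 mL of 10 mM, 1 mL total). Fall in A340 followed for 4 min, corrected for substrate-free rate. Screened at 10^-4 M. IC50 from at least four concentrations giving 20-80% inhibition, in triplicate, with 95% CL.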

For experiment [2], the target named is Aldo-keto reductase family 1 member A1 (Rattus norvegicus, UniProt P51635). The experiment is described as follows: Inhibition of Wistar rat kidney ALR1 by spectrophotometry. The essentials:
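ALR1 enzyme extract in 0.1 M sodium phosphate pH 7.2 with NADPH (0.25 mL of 0.12 mM) and compound diluted from DMSO, preincubated 10 min at 37 °C. Started with sodium D-glucuronate (0.25 mL of 20 mM, 1 mL total). Fall in A340 followed for 4 min, corrected for substrate-free rate. Screened at 10^-4 M. IC50 from at least four concentrations, 10^-4 to 10^-8 M, in triplicate.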

Experiment [3] has as its system Rattus norvegicus. The experiment is described as follows: Inhibition of ALR2 in 5-day STZ-induced diabetic Wistar rat model assessed as normalization of elevated sorbitol levels in sciatic nerves at 100 mg/kg/day, po for 5 days. Format: functional, Sciatic nerve. Details: scale not given: the % may be the effect or the level left. Summed up:
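STZ-diabetic male Wistar rats (ip 55 mg/kg) got compound po in 0.5% CMC-Na for 5 days. Sciatic nerve taken 6 h after last dose, boiled, homogenized in 6% perchloric acid and neutralized. Sorbitol read enzymatically with sorbitol dehydrogenase/NAD+ at pH 9.4, 60 min 37 °C, fluorescence ex 365/em 430 nm. Inhibition = (S-T)/(S-N)×100 against diabetic and nondiabetic controls.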

In experiment [4] the test system is Rattus norvegicus. The experiment is described as follows: Inhibition of ALR2 in 5-day STZ-induced diabetic Wistar rat model assessed as blood glucose levels at 100 mg/kg/day, po for 5 days (reference value: 22.2 +/- 2.62 mmol/L). Format: functional.
In experiment [5] the test system is Aldehyde reductase, AKR1A1 (Rattus norvegicus). The experiment is described as follows: Inhibition of Wistar rat kidney ALR1 at 0.1 mM by spectrophotometry.
Experiment [6] concerns the target Aldo-keto reductase family 1 member B1 (Rattus norvegicus) (UniProt P07943). The experiment is described as follows: Inhibition of Wistar rat lenses ALR2 at 0.1 mM by spectrophotometry. Format: tissue-based. The settings on record: Lens of camera-type eye. Summed up: as §1

pIC50: −log10 of the molar value.

Chain of Aldo-keto reductase family 1 member A1 (P51635 whole entry, looked up): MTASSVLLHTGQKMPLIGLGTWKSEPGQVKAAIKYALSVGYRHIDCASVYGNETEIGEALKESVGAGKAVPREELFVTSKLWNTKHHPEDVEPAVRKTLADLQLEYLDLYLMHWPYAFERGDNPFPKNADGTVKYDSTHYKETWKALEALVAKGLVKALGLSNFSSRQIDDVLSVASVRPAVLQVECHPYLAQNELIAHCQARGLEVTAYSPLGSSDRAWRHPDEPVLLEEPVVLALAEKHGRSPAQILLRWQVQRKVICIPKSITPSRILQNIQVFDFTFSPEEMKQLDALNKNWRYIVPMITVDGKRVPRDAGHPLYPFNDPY

As a reminder, the pIC50 is the negative decadic logarithm of the IC50, by convention in mol/L. Turning to `O=C(O)CN1CN(Cc2ccc(Br)cc2F)c2ccccc2S1(=O)=O`, the pIC50 in experiment [1] is 4.23.
Still for that read-out and setting: as for `O=C(O)CN1CN(Cc2cc(F)c(F)cc2F)S(=O)(=O)c2ccccc21`, the figure is 6.95.
Regarding `O=C(O)CN1CN(Cc2ccc(Br)cc2F)S(=O)(=O)c2cc(Br)ccc21`, the pIC50 in experiment [1] was 7.15; in experiment [2] it was 4.16. For the same compound, the Activity in experiment [3] is 42.4%; in experiment [4] it was 18.4 mmol/L.
In the case of `O=C(O)CN1CN(Cc2ccc(Br)cc2F)S(=O)(=O)c2ccccc21`, the figures for the pIC50 in experiment [1] and in experiment [2] were 6.90 and 4.15, respectively.
Turning to `O=C(O)CN1CN(Cc2cccc([N+](=O)[O-])c2)S(=O)(=O)c2cc(Cl)ccc21`, the figures for the pIC50 in experiment [1] and in experiment [2] were 7.03 and 4.08, respectively. Moreover, the Activity in experiment [3] was 45%; in experiment [4] it was 19.7 mmol/L.
For orientation: inhibition means the percentage by which the read-out fell short of the control. Consider `O=C(O)CN1CN(Cc2ccc(C(F)(F)F)cc2)S(=O)(=O)c2ccccc21`, for which, in experiment [5], the inhibition is 42%. This compound showed a pIC50 in experiment [1] of 6.01.
On to `O=C(O)CN1CN(Cc2cccc([N+](=O)[O-])c2)S(=O)(=O)c2cc(F)ccc21`, for which the pIC50 in experiment [1] is 6.97; in experiment [2] it was 4.21. Besides, the Activity in experiment [3] came to 43.6%; in experiment [4], 19.8 mmol/L.
Turning to `O=C(O)CN1CN(Cc2ccc(C(F)(F)F)cc2)S(=O)(=O)c2cc(Br)ccc21`, the pIC50 in experiment [1] was 6.17; in experiment [2], 3.96.
On the same counts, the results for `O=C(O)CN1CN(Cc2cccc([N+](=O)[O-])c2)S(=O)(=O)c2cc(Br)ccc21` are 6.94 and 3.99.
As to `O=C(O)CN1CN(Cc2ccc(C(F)(F)F)cc2)c2ccccc2S1(=O)=O`, the inhibition in experiment [6] amounted to 41.3%.
For the compound `O=C(O)CN1CN(Cc2cc(F)c(F)cc2F)S(=O)(=O)c2cc(F)ccc21`, the results for the pIC50 in experiment [1] and in experiment [2] were 7.18 and 4.09, respectively. Further, the Activity in experiment [3] came out at 68.2%; in experiment [4], 18.4 mmol/L.
`O=C(O)CN1CN(Cc2cc(F)c(F)cc2F)c2ccccc2S1(=O)=O` showed a negative-log IC50 (pIC50) in experiment [1] of 4.85.
On the same count and under the same terms, as for `O=C(O)CN1CN(Cc2cccc([N+](=O)[O-])c2)c2ccccc2S1(=O)=O`, the figure is 4.13.
The compound `O=C(O)CN1CN(Cc2ccc(C(F)(F)F)cc2)S(=O)(=O)c2cc(Cl)ccc21` came in with an inhibition in experiment [5] of 45%. The compound further showed a pIC50 in experiment [1] of 6.23.
With `NC(=O)[C@@H]1C[C@]2(NC(=O)NC2=O)c2cc(F)ccc2O1` [FIDARESTAT], the pIC50 in experiment [1] is 7.54. Besides, the Activity was 100% in experiment [3] and 18.5 mmol/L in experiment [4].
Take `O=C(O)CN1CN(Cc2ccc(C(F)(F)F)cc2)S(=O)(=O)c2cc(F)ccc21`: the inhibition in experiment [5] was 40%. The same compound showed a pIC50 in experiment [1] of 6.03.
As to `O=C(O)CN1CN(Cc2cc(F)c(F)cc2F)S(=O)(=O)c2cc(Cl)ccc21`, the pIC50 in experiment [1] was 7.49; in experiment [2], 4.30. For the same compound, the Activity in experiment [3] is reported as 61.5%; in experiment [4] it was 17.9 mmol/L.
Taken in the same sequence, the figures for `O=C(O)CN1CN(Cc2ccc(Br)cc2F)S(=O)(=O)c2cc(F)ccc21` were 7.05, 3.91, 47.3% and 17.9 mmol/L.
With `O=C(O)CN1CN(Cc2cc(F)c(F)cc2F)S(=O)(=O)c2cc(Br)ccc21`, the figures for the pIC50 in experiment [1] and in experiment [2] were 7.28 and 4.27, respectively. Also, the Activity in experiment [3] was found to be 51.2%; in experiment [4], 20.1 mmol/L.
`O=C(O)CN1CN(Cc2ccccc2)S(=O)(=O)c2ccccc21`: the negative-log IC50 (pIC50) in experiment [1] is 3.99.
Consider `O=C(O)CN1CN(Cc2ccc(Br)cc2F)S(=O)(=O)c2cc(Cl)ccc21`, for which the results for the pIC50 in experiment [1] and in experiment [2] were 7.39 and 4.23, respectively. Moreover, the Activity in experiment [3] was determined as 60.7%; in experiment [4], 18.2 mmol/L.
In the case of `O=C(O)CN1CN(Cc2cccc([N+](=O)[O-])c2)S(=O)(=O)c2ccccc21`, the pIC50 was 6.66 in experiment [1] and 4.25 in experiment [2].

The values above are taken from ChEMBL document CHEMBL1629534, “Acetic acid derivatives of 3,4-dihydro-2H-1,2,4-benzothiadiazine 1,1-dioxide as a novel class of potent aldose reductase inhibitors” (J Med Chem, 2010).
